In ChEMBL document CHEMBL1157000, “Aminofurazans as potent inhibitors of AKT kinase” (Bioorg Med Chem Lett, 2009):

How the values were obtained:
LNCaP = test: Antiproliferative activity against human LNCAP cells; assay type: functional, cell-based
Procedure, shortened: (§1)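 Cell proliferation inhibition in tumour lines (BT474, LNCaP) and non-tumour HFF cells; values are the mean of at least two experiments.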

[1] = molecular target: RAC-gamma serine/threonine-protein kinase (Homo sapiens, UniProt Q9Y243); test: Inhibition of AKT3
HFF = test: Antiproliferative activity against human HFF cells; assay type: functional, cell-based; procedure, shortened: as §1
[2] = molecular target: RAC-alpha serine/threonine-protein kinase (Homo sapiens, UniProt P31749); test: Inhibition of AKT
BT-474 = test: Antiproliferative activity against human BT474 cells; assay type: functional, cell-based; procedure, shortened: as §1
Mus musculus = test: Inhibition of GSK3B phosphorylation in human BT474 cells xenografted in ip dosed mouse; assay type: functional, organism-based; conditions: BT-474
Procedure, shortened: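 Mice bearing BT474 xenografts were dosed ip at […], 12.5 or 25 mg/kg, with a vehicle control group. GSK3b phosphorylation in the tumours was the read-out.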

Sequence of RAC-alpha serine/threonine-protein kinase (P31749 whole entry): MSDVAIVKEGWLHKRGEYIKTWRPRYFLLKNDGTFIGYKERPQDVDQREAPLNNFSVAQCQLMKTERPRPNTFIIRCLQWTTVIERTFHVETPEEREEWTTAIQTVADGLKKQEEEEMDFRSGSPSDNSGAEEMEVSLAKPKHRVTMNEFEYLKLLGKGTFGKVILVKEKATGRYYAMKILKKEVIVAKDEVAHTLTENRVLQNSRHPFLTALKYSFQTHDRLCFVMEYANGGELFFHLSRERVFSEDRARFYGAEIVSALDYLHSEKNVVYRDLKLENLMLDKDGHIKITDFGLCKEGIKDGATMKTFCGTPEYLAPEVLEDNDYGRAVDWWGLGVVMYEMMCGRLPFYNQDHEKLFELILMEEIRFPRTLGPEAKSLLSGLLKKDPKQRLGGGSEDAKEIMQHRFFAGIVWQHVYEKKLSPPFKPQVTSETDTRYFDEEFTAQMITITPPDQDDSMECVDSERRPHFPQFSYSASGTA
Sequence of RAC-gamma serine/threonine-protein kinase (Q9Y243 whole entry): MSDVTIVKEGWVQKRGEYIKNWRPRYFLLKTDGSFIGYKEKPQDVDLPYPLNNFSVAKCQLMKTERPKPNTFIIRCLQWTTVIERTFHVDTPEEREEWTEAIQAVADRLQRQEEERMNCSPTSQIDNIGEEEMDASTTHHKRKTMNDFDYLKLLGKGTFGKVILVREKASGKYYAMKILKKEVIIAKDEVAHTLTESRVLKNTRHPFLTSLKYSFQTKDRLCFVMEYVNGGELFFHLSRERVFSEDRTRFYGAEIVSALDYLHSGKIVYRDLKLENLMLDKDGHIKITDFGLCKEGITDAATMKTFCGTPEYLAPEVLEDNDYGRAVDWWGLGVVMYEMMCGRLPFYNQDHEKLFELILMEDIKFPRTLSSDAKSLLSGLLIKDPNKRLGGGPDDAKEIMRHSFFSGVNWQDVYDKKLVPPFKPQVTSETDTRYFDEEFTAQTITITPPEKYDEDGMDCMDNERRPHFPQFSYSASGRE

| Compound | IC50 (LNCaP) [µM] | IC50 [1] [µM] | IC50 (HFF) [µM] | IC50 [2] [µM] | IC50 (BT-474) [µM] | Ki [2] [µM] | inhibition (Mus musculus) |
| --- | --- | --- | --- | --- | --- | --- | --- |
| CCn1c(-c2nonc2N)nc2c(C#CC(C)(C)O)nc(CN3CCCC3)cc21 [GSK-1000163A] | 0.313 | 0.022 | 30 | 0.006 | 1.25 |  |  |
| CCn1c(-c2nonc2N)nc2c(C#CC(C)(C)O)nc(O[C@H](CN)c3ccccc3)cc21 | 0.068 |  | 20 | 0.003 | 0.124 | 0.003 |  |
| CCn1c(-c2nonc2N)nc2c(C#CC(C)(C)O)nc(CN)cc21 | 0.296 |  | 24 | 0.006 | 0.806 |  |  |
| CCn1c(-c2nonc2N)nc2c(C#CC(C)(C)O)nc(O[C@@H](CCN)c3ccccc3)cc21 | 0.005 |  | 11 | 0.002 | 0.001 | 0.0002 |  |
| CCn1c(-c2nonc2N)nc2c(C#CC(C)(C)O)nc(CN(C)C)cc21 | 0.114 |  | 30 | 0.002 | 0.357 |  |  |
| CCn1c(-c2nonc2N)nc2c(C#CC(C)(C)O)nc(OC[C@@H](C)N)cc21 | 0.22 |  | 17 | 0.008 | 0.86 |  |  |
| CCn1c(-c2nonc2N)nc2c(C#CC(C)(C)O)nc(OC[C@@H](N)c3ccccc3)cc21 [GSK-938890A] | 0.176 | 0.049 | 20 | 0.005 | 3.44 |  |  |
| CCn1c(-c2nonc2N)nc2c(C#CC(C)(C)O)nc(O[C@H](CCN)c3ccccc3)cc21 | 0.085 | 0.065 | 29 | 0.004 | 0.224 | 0.0019 |  |
| CCn1c(-c2nonc2N)nc2c(C#CC(C)(C)O)nc(OC[C@H](C)N)cc21 | 0.56 |  | 28 | 0.013 | 4.86 |  |  |
| CCn1c(-c2nonc2N)nc2c(C#CC(C)(C)O)nc(OCCN)cc21 | 0.497 | 0.043 | 5 | 0.005 | 1.08 | 0.006 |  |
| CCn1c(-c2nonc2N)nc2c(C#CC(C)(C)O)nc(CNC)cc21 | 0.201 |  | 5.9 | 0.003 | 0.439 |  |  |
| CCn1c(-c2nonc2N)nc2c(C#CC(C)(C)O)nc(OCCNC)cc21 | 0.896 |  | 17 | 0.012 | 3.19 |  |  |
| CCn1c(-c2nonc2N)nc2c(C#CC(C)(C)O)nc(OC[C@H](N)c3ccccc3)cc21 [GSK-943949A] | 0.124 | 0.017 | 5 | 0.003 | 2.1 |  |  |
| CCn1c(-c2nonc2N)nc2c(C#CC(C)(C)O)nc(OC[C@@H](N)Cc3ccccc3)cc21 | 0.101 |  | 7 | 0.003 | 1.5 |  |  |
| CCn1c(-c2nonc2N)nc2c(C#CC(C)(C)O)nc(CCN)cc21 | 2.02 |  | 24 | 0.004 | 1.09 |  |  |
| CCn1c(-c2nonc2N)nc2c(C#CC(C)(C)O)ncc(OC[C@H]3CCCNC3)c21 [GSK-690693] | 0.021 |  | > 23 |  | 0.069 |  |  |
| CCn1c(-c2nonc2N)nc2c(C#CC(C)(C)O)nc(OCCCN)cc21 | 3.18 |  | 30 | 0.016 | 7.12 | 0.115 |  |
| CCn1c(-c2nonc2N)nc2c(C#CC(C)(C)O)nc(O[C@@H](CN)c3ccccc3)cc21 | 0.027 | 0.001 | 0.519 | 0.001 | 0.035 | 0.0004 | Dose-dependent effect |
| CCn1c(-c2nonc2N)nc2c(C#CC(C)(C)O)nc(OCCCCN)cc21 | 6.16 |  | 30 | 0.063 | 20 |  |  |
| CCn1c(-c2nonc2N)nc2c(C#CC(C)(C)O)nc(OC[C@H](N)Cc3ccccc3)cc21 | 0.02 | 0.003 | 8 | 0.0006 | 0.742 | 0.0002 |  |
| CCn1c(-c2nonc2N)nc2c(C#CC(C)(C)O)nc(CCCN)cc21 | 4.72 | 0.03 | 23 | 0.003 | 3.52 |  |  |
